Measured values: ChEMBL document CHEMBL1125626, “Synthesis and structure-activity relationship of new cephalosporins with amino heterocycles at C-7. Dependence of the antibacterial spectrum and beta-lactamase stability on the pKa of the C-7 heterocycle” (1991)
Values after ≈ are worked out from the molar mass of the structure shown.

Experiments:
[1] = tested on: Enterobacter cloacae; assay: Minimum inhibitory concentration against Enterobacter cloacae P99 (inoculum, 10e4 cfu per spot); format: functional
Outline: (§1)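 MIC in µg/mL, determined in Jewell and Permain growth medium with spot inoculation at 10^4 cfu per spot. P99 is described as a constitutive type I lactamase producer.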

[2] = tested on: Proteus mirabilis; assay: Minimum inhibitory concentration against Proteus mirabilis A18 (inoculum, 10e5 cfu per spot); format: functional
Outline: (§2)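 MIC in µg/mL, determined in Jewell and Permain growth medium with spot inoculation at 10^5 cfu per spot.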

[3] = tested on: Staphylococcus aureus; assay: Minimum inhibitory concentration against Staphylococcus aureus A6 (inoculum, 10e5 cfu per spot); format: functional; outline: as §2
[4] = tested on: Klebsiella aerogenes; assay: Minimum inhibitory concentration against Klebsiella aerogenes X5L (inoculum, 10e4 cfu per spot); format: functional; outline: as §1
[5] = tested on: Staphylococcus aureus; assay: Minimum inhibitory concentration against Staphylococcus aureus A4 (inoculum, 10e5 cfu per spot); format: functional; outline: as §2
[6] = tested on: Proteus vulgaris; assay: Minimum inhibitory concentration against Proteus vulgaris Pv9 (inoculum, 10e5 cfu per spot)
[7] = tested on: Escherichia coli; assay: Minimum inhibitory concentration against Escherichia coli DC2 (inoculum, 10e4 cfu per spot); format: functional; outline: as §1
[8] = tested on: Enterobacter cloacae; assay: Minimum inhibitory concentration against Enterobacter cloacae A13 (inoculum, 10e5 cfu per spot); format: functional; outline: as §2
[9] = tested on: Escherichia coli; assay: Minimum inhibitory concentration against Escherichia coli TEM X3 (inoculum, 10e4 cfu per spot)(TEM I type lactamase producer)
[10] = tested on: Klebsiella aerogenes; assay: Minimum inhibitory concentration against Klebsiella aerogenes X6 (inoculum, 10e4 cfu per spot); format: functional; outline: as §1
[11] = tested on: Escherichia coli; assay: Minimum inhibitory concentration against Escherichia coli DCO (inoculum, 10e4 cfu per spot); format: functional; outline: as §1
[12] = tested on: Enterobacter cloacae; assay: Minimum inhibitory concentration against Enterobacter cloacae P99 (inoculum, 10e4 cfu per spot)(type I lactamase producer); format: functional; outline: as §1
[13] = tested on: Escherichia coli; assay: Minimum inhibitory concentration against Escherichia coli X4 (inoculum, 10e4 cfu per spot)
[14] = tested on: Escherichia coli; assay: Minimum inhibitory concentration against Escherichia coli A8 (inoculum, 10e5 cfu per spot); format: functional; outline: as §2
[15] = tested on: Klebsiella pneumoniae; assay: Minimum inhibitory concentration against Klebsiella pneumoniae A24 (inoculum, 10e5 cfu per spot); format: functional; outline: as §2
[16] = tested on: Streptococcus pyogenes; assay: Minimum inhibitory concentration against Streptococcus pyogenes (inoculum, 10e5 cfu per spot) A1; format: functional; outline: as §2
[17] = tested on: Pseudomonas aeruginosa; assay: Minimum inhibitory concentration against Pseudomonas aeruginosa A21 (inoculum, 10e5 cfu per spot); format: functional; outline: as §2
[18] = tested on: Serratia marcescens; assay: Minimum inhibitory concentration against Serratia marcescens A16 (inoculum, 10e5 cfu per spot); format: functional; outline: as §2

CC(=O)OCC1=C(C(=O)OC(C)(C)C)N2C(=O)[C@@H](Nc3nc4cc(N)ccc4[nH]3)C2SC1 (some centres undefined)
MIC [1]: 0.06 µg/mL (≈ 0.131 µM) | MIC [2]: 32 µg/mL (≈ 69.6 µM) | MIC [3]: 2 µg/mL (≈ 4.35 µM) | MIC [4]: 8 µg/mL (≈ 17.4 µM) | MIC [5]: 32 µg/mL (≈ 69.6 µM) | MIC [6]: 128 µg/mL (≈ 279 µM) | MIC [7]: 0.03 µg/mL (≈ 0.0653 µM) | MIC [8]: 256 µg/mL (≈ 557 µM) | MIC [9]: 1 µg/mL (≈ 2.18 µM) | MIC [10]: 0.12 µg/mL (≈ 0.261 µM) | MIC [11]: 0.06 µg/mL (≈ 0.131 µM) | MIC [12]: 32 µg/mL (≈ 69.6 µM) | MIC [13]: 0.06 µg/mL (≈ 0.131 µM) | MIC [14]: 0.25 µg/mL (≈ 0.544 µM) | MIC [15]: 0.5 µg/mL (≈ 1.09 µM) | MIC [16]: 1 µg/mL (≈ 2.18 µM) | MIC [17]: > 256 µg/mL | MIC [18]: 256 µg/mL (≈ 557 µM)

Cn1nnnc1SCC1=C(C(=O)OC(c2ccccc2)c2ccccc2)N2C(=O)[C@@H](Nc3nc4ccccc4[nH]3)C2SC1 (some centres undefined)
MIC [1]: 0.5 µg/mL (≈ 0.819 µM) | MIC [2]: 0.25 µg/mL (≈ 0.409 µM) | MIC [3]: 4 µg/mL (≈ 6.55 µM) | MIC [4]: 128 µg/mL (≈ 210 µM) | MIC [5]: 128 µg/mL (≈ 210 µM) | MIC [6]: 8 µg/mL (≈ 13.1 µM) | MIC [7]: 0.016 µg/mL (≈ 0.0262 µM) | MIC [8]: > 128 µg/mL | MIC [9]: 4 µg/mL (≈ 6.55 µM) | MIC [10]: 2 µg/mL (≈ 3.27 µM) | MIC [11]: 0.5 µg/mL (≈ 0.819 µM) | MIC [12]: 64 µg/mL (≈ 105 µM) | MIC [13]: 0.5 µg/mL (≈ 0.819 µM) | MIC [14]: 0.5 µg/mL (≈ 0.819 µM) | MIC [15]: 0.5 µg/mL (≈ 0.819 µM) | MIC [16]: 0.5 µg/mL (≈ 0.819 µM) | MIC [17]: > 128 µg/mL | MIC [18]: 64 µg/mL (≈ 105 µM)

CC(=O)OCC1=C(C(=O)OC(c2ccccc2)c2ccccc2)N2C(=O)[C@@H](Nc3nc4cc(C(F)(F)F)ccc4[nH]3)C2SC1 (some centres undefined)
MIC [1]: 32 µg/mL (≈ 51.4 µM) | MIC [2]: 128 µg/mL (≈ 206 µM) | MIC [3]: 2 µg/mL (≈ 3.21 µM) | MIC [4]: > 256 µg/mL | MIC [5]: 128 µg/mL (≈ 206 µM) | MIC [6]: > 256 µg/mL | MIC [7]: 0.12 µg/mL (≈ 0.193 µM) | MIC [8]: > 256 µg/mL | MIC [9]: 32 µg/mL (≈ 51.4 µM) | MIC [10]: 64 µg/mL (≈ 103 µM) | MIC [11]: 32 µg/mL (≈ 51.4 µM) | MIC [12]: > 256 µg/mL | MIC [13]: 32 µg/mL (≈ 51.4 µM) | MIC [14]: 32 µg/mL (≈ 51.4 µM) | MIC [15]: 32 µg/mL (≈ 51.4 µM) | MIC [16]: 1 µg/mL (≈ 1.61 µM) | MIC [17]: > 256 µg/mL | MIC [18]: > 256 µg/mL

CC(=O)OCC1=C(C(=O)OC(c2ccccc2)c2ccccc2)N2C(=O)[C@@H](NC3=NCCN3)C2SC1 (some centres undefined)
MIC [1]: 32 µg/mL (≈ 63.2 µM) | MIC [2]: 256 µg/mL (≈ 505 µM) | MIC [3]: > 256 µg/mL | MIC [4]: 64 µg/mL (≈ 126 µM) | MIC [5]: > 256 µg/mL | MIC [6]: > 256 µg/mL | MIC [7]: 2 µg/mL (≈ 3.95 µM) | MIC [8]: 64 µg/mL (≈ 126 µM) | MIC [9]: 32 µg/mL (≈ 63.2 µM) | MIC [10]: 64 µg/mL (≈ 126 µM) | MIC [11]: 32 µg/mL (≈ 63.2 µM) | MIC [12]: 64 µg/mL (≈ 126 µM) | MIC [13]: 32 µg/mL (≈ 63.2 µM) | MIC [14]: 32 µg/mL (≈ 63.2 µM) | MIC [15]: 64 µg/mL (≈ 126 µM) | MIC [16]: 32 µg/mL (≈ 63.2 µM) | MIC [17]: > 256 µg/mL | MIC [18]: 256 µg/mL (≈ 505 µM)

CC(=O)OCC1=C(C(=O)OC(c2ccccc2)c2ccccc2)N2C(=O)[C@@H](Nc3nc4c(O)cccc4[nH]3)C2SC1 (some centres undefined)
MIC [1]: 1 µg/mL (≈ 1.75 µM) | MIC [2]: 16 µg/mL (≈ 28 µM) | MIC [3]: 2 µg/mL (≈ 3.5 µM) | MIC [4]: 256 µg/mL (≈ 449 µM) | MIC [5]: 32 µg/mL (≈ 56.1 µM) | MIC [6]: 128 µg/mL (≈ 224 µM) | MIC [7]: 0.12 µg/mL (≈ 0.21 µM) | MIC [8]: > 256 µg/mL | MIC [9]: 32 µg/mL (≈ 56.1 µM) | MIC [10]: 1 µg/mL (≈ 1.75 µM) | MIC [11]: 0.5 µg/mL (≈ 0.876 µM) | MIC [12]: > 256 µg/mL | MIC [13]: 0.5 µg/mL (≈ 0.876 µM) | MIC [14]: 1 µg/mL (≈ 1.75 µM) | MIC [15]: 8 µg/mL (≈ 14 µM) | MIC [16]: 2 µg/mL (≈ 3.5 µM) | MIC [17]: > 256 µg/mL | MIC [18]: 256 µg/mL (≈ 449 µM)

CC1(C)S[C@@H]2[C@H](/N=C/N3CCCCCC3)C(=O)N2[C@H]1C(=O)O [AMDINOCILLIN]
MIC [1]: 0.03 µg/mL (≈ 0.0922 µM) | MIC [2]: 32 µg/mL (≈ 98.3 µM) | MIC [3]: 16 µg/mL (≈ 49.2 µM) | MIC [4]: 4 µg/mL (≈ 12.3 µM) | MIC [5]: > 256 µg/mL | MIC [6]: 64 µg/mL (≈ 197 µM) | MIC [7]: 0.004 µg/mL (≈ 0.0123 µM) | MIC [8]: 0.25 µg/mL (≈ 0.768 µM) | MIC [9]: 1 µg/mL (≈ 3.07 µM) | MIC [10]: 0.12 µg/mL (≈ 0.369 µM) | MIC [11]: 0.03 µg/mL (≈ 0.0922 µM) | MIC [12]: 0.06 µg/mL (≈ 0.184 µM) | MIC [13]: 0.03 µg/mL (≈ 0.0922 µM) | MIC [14]: 0.06 µg/mL (≈ 0.184 µM) | MIC [15]: 0.03 µg/mL (≈ 0.0922 µM) | MIC [16]: 16 µg/mL (≈ 49.2 µM) | MIC [17]: > 256 µg/mL | MIC [18]: 128 µg/mL (≈ 393 µM)

Cc1nnc(SCC2=C(C(=O)OC(c3ccccc3)c3ccccc3)N3C(=O)[C@@H](Nc4nc5ccccc5[nH]4)C3SC2)s1 (some centres undefined)
MIC [1]: 1 µg/mL (≈ 1.6 µM) | MIC [2]: 4 µg/mL (≈ 6.38 µM) | MIC [3]: 1 µg/mL (≈ 1.6 µM) | MIC [4]: ≥ 128 µg/mL | MIC [5]: 8 µg/mL (≈ 12.8 µM) | MIC [6]: ≥ 128 µg/mL | MIC [7]: < 0.03 µg/mL | MIC [8]: ≥ 128 µg/mL | MIC [9]: 4 µg/mL (≈ 6.38 µM) | MIC [10]: 2 µg/mL (≈ 3.19 µM) | MIC [11]: 0.5 µg/mL (≈ 0.798 µM) | MIC [12]: ≥ 128 µg/mL | MIC [13]: 0.5 µg/mL (≈ 0.798 µM) | MIC [14]: 1 µg/mL (≈ 1.6 µM) | MIC [15]: 1 µg/mL (≈ 1.6 µM) | MIC [16]: 0.5 µg/mL (≈ 0.798 µM) | MIC [17]: ≥ 128 µg/mL | MIC [18]: ≥ 128 µg/mL

CC(=O)Nc1ccc2[nH]c(N[C@@H]3C(=O)N4C(C(=O)OC(C)(C)C)=C(COC(C)=O)CSC34)nc2c1 (some centres undefined)
MIC [1]: 2 µg/mL (≈ 3.99 µM) | MIC [2]: 8 µg/mL (≈ 16 µM) | MIC [3]: 8 µg/mL (≈ 16 µM) | MIC [4]: > 256 µg/mL | MIC [5]: 256 µg/mL (≈ 510 µM) | MIC [6]: 128 µg/mL (≈ 255 µM) | MIC [7]: 0.12 µg/mL (≈ 0.239 µM) | MIC [8]: > 256 µg/mL | MIC [9]: 16 µg/mL (≈ 31.9 µM) | MIC [10]: 2 µg/mL (≈ 3.99 µM) | MIC [11]: 1 µg/mL (≈ 1.99 µM) | MIC [12]: > 256 µg/mL | MIC [13]: 1 µg/mL (≈ 1.99 µM) | MIC [14]: 1 µg/mL (≈ 1.99 µM) | MIC [15]: 32 µg/mL (≈ 63.8 µM) | MIC [16]: 4 µg/mL (≈ 7.98 µM) | MIC [17]: > 256 µg/mL | MIC [18]: > 256 µg/mL
